Measurements reported in ChEMBL document CHEMBL4715799, “An N,N-Bis(benzimidazolylpicolinoyl)piperazine (BT-11): A Novel Lanthionine Synthetase C-Like 2-Based Therapeutic for Inflammatory Bowel Disease” (J Med Chem, 2016).
Activity calls are given as the source filed them. No cut-off for these calls is given here.

How the values were obtained:
Mus musculus [1] = experiment: Antiinflammatory activity in LANCL2-/- C57BL/6J mouse model of DSS-induced colitis assessed as reduction of TNF-alpha positive cells at 8 mg/kg, po administered as single dose via gavage measured 7 days post DSS challenge by immunostaining based flow cytometric analysis; assay type: functional, organism-based
Mus musculus [2] = experiment: Antiinflammatory activity in C57BL/6J mouse model of DSS-induced colitis assessed as upregulation of IL-10 secretion at 8 mg/kg, po administered as […] via gavage measured 7 days post DSS challenge by immunostaining based flow cytometric analysis; assay type: functional, organism-based
In short: (§1)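 DSS colitis in WT or LANCL2−/− mice; 8 mg/kg/d by daily gavage from day 0, analysed at day 7. Colonic cells (4−6 × 10^5) surface-stained 20 min with fluorochrome-conjugated antibodies, then fixed, permeabilized, Fc-blocked and stained intracellularly. Stored fixed at 4 °C in the dark. Flow cytometry with live-cell then single-cell gating.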

[3] = Drug concentration in rat colon at 80 mg/kg, po by LC-MS/MS analysis; assay type: ADME, organism-based; conditions: in vivo
Mus musculus [4] = experiment: Antiinflammatory activity in LANCL2-/- C57BL/6J mouse model of DSS-induced colitis assessed as reduction in leukocyte infiltration of gut mucosa at 8 mg/kg, po administered […] via gavage measured 7 days post DSS challenge by H and E staining based histopathological analysis; assay type: functional, organism-based
In short: (§2)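 Colitis induced in C57BL/6J or LANCL2−/− mice with DSS in drinking water. Compound given at 8 mg/kg/d by daily orogastric gavage from day 0 of the DSS challenge. Assessed at day 7 by disease activity index and by histopathology of colon: formalin-fixed, paraffin 5 μm sections, H&E, scored for leukocytic infiltration, epithelial erosion, mucosal thickening.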

Mus musculus [5] = experiment: Antiinflammatory activity in C57BL/6J mouse model of DSS-induced colitis assessed as upregulation of colonic LANCL2 mRNA expression at 8 mg/kg, po administered as single dose via gavage measured after 3 days by qRT-PCR analysis; assay type: functional, organism-based; conditions: time 3.0 day
In short: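 DSS colitis mice given 8 mg/kg/d orally versus vehicle; colon sampled on day 3 after treatment. Colonic LANCL2 mRNA measured by SYBR green real-time qPCR from 1 μg total RNA, quantified against amplicon standard curves.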

[6] = Cmax in rat at 500 mg/kg, po by LC-MS/MS analysis by LC-MS/MS analysis; assay type: ADME, organism-based; parameters: route oral, dose 500 mg/kg; conditions: in vivo
Mus musculus [7] = experiment: Antiinflammatory activity in LANCL2-/- C57BL/6J mouse model of DSS-induced colitis assessed as reduction of MCP1 positive cells at 8 mg/kg, po […] via gavage measured 7 days post DSS challenge by immunostaining based flow cytometric analysis; assay type: functional, organism-based; in short: as §1
Mus musculus [8] = organism: Mus musculus; experiment: Antiinflammatory activity in C57BL/6J mouse model of DSS-induced colitis assessed as decrease in TNF-alpha gene expression at […] measured 7 days post DSS challenge by qRT-PCR analysis; assay type: functional, organism-based
Mus musculus [9] = experiment: Antiinflammatory activity in C57BL/6J mouse model of DSS-induced colitis assessed as reduction of MHCII+ CD11c+ […] at 8 mg/kg, po administered as single dose via gavage measured 7 days post DSS challenge by immunostaining based flow cytometric analysis; assay type: functional, organism-based
[10] = Tmax in rat plasma at 80 mg/kg, po by LC-MS/MS analysis; assay type: ADME, organism-based
In short: (§3)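 Healthy rats given a single 80 mg/kg oral dose; plasma sampled over 0.5−48 h for pharmacokinetic parameters.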

Mus musculus [11] = experiment: Antiinflammatory activity in C57BL/6J mouse model of DSS-induced colitis assessed as reduction of TNF-alpha positive cells at 8 mg/kg, po administered as single dose via gavage measured 7 days post DSS challenge by immunostaining based flow cytometric analysis; assay type: functional, organism-based
Mus musculus [12] = experiment: Antiinflammatory activity in C57BL/6J mouse model of DSS-induced colitis assessed as reduction in colonic lesion at 8 mg/kg, po administered as single dose via gavage measured 7 days post DSS challenge; assay type: functional, organism-based
Mus musculus [13] = experiment: Antiinflammatory activity in C57BL/6J mouse model of DSS-induced colitis assessed as reduction of MCP1 positive cells at 8 mg/kg, po administered as single dose via gavage measured 7 days post DSS challenge by immunostaining based flow cytometric analysis; assay type: functional, organism-based
[14] = Elimination rate constant in rat at 80 mg/kg, po; assay type: ADME, organism-based; conditions: in vivo; in short: as §3
[15] = Apparent volume of distribution in rat at 80 mg/kg, po by LC-MS/MS analysis; assay type: ADME, organism-based; conditions: in vivo; in short: as §3
Splenocyte = experiment: Induction of intracellular cAMP production in LANCL2-/- C57BL/6J mouse splenocytes at 1.25 to 10 uM incubated for 20 hrs followed by redosing for 10 mins measured by EIA; assay type: functional, tissue-based; conditions: dose 1.25-10 µM, time 1210.0 min
In short: (§4)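 Splenocytes from male WT or LANCL2−/− C57BL/6J mice over 8 weeks, stimulated on plates precoated with anti-CD28 (1 μg/mL) and anti-CD3 (5 μg/mL). Compound in cRPMI at 0, 1.25, 2.5, 5, 10 μM, four replicates, plus unstimulated controls. After 20 h, a second 10 min treatment at the same concentrations. Cells washed, lysed in 0.1 M HCl, intracellular cAMP read by direct EIA.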

Mus musculus [16] = experiment: Antiinflammatory activity in LANCL2-/- C57BL/6J mouse model of DSS-induced colitis assessed as reduction of MHCII+ CD11c+ […] at 8 mg/kg, po […] via gavage measured 7 days post DSS challenge by immunostaining based flow cytometric analysis; assay type: functional, organism-based; in short: as §1
Mus musculus [17] = experiment: Antiinflammatory activity in LANCL2-/- C57BL/6J mouse model of DSS-induced colitis at 8 mg/kg, po administered as single dose via gavage measured 7 days DSS challenge; assay type: functional, organism-based
Mus musculus [18] = experiment: Antiinflammatory activity in LANCL2-/- C57BL/6J mouse model of DSS-induced colitis assessed as upregulation of IL-10 secretion at 8 mg/kg, po administered as single dose via gavage measured 7 days post DSS challenge by immunostaining based flow cytometric analysis; assay type: functional, organism-based
[19] = target: T1, LanC-like protein 2 (Mus musculus) (UniProt Q9JJK2); experiment: Activation of wild-type LANCL2 in C57BL/6J mouse splenocytes assessed as increase in intracellular cAMP production incubated for 20 hrs followed by compound redosing for 10 mins measured by EIA; assay type: cell-based; conditions: Splenocyte, filed as activator, dose 1.25-10 µM, time 1210.0 min; in short: as §4
T1 sequence (whole entry): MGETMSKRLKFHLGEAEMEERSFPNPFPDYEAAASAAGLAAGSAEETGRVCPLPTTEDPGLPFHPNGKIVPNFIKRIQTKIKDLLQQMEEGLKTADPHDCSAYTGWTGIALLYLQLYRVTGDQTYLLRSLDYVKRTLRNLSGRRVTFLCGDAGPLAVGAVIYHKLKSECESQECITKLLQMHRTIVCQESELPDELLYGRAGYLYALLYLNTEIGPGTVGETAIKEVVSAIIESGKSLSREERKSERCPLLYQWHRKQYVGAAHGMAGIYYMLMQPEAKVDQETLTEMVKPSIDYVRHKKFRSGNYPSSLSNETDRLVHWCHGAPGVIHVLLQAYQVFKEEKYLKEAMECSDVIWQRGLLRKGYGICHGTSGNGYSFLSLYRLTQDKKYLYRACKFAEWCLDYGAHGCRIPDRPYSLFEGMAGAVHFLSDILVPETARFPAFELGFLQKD

Mus musculus [20] = experiment: Antiinflammatory activity in C57BL/6J mouse model of DSS-induced colitis assessed as upregulation of colonic LANCL2 mRNA expression at 8 mg/kg, po administered as single dose via gavage measured 3 days post DSS challenge by qRT-PCR analysis
[21] = Cmax in rat plasma at 80 mg/kg, po measured at 1 hr by LC-MS/MS analysis; assay type: ADME, organism-based; parameters: route oral, dose 80 mg/kg, time 1 hrs; in short: as §3
Mus musculus [22] = experiment: Antiinflammatory activity in C57BL/6J mouse model of DSS-induced colitis assessed as improvement in disease activity at 8 mg/kg, po administered as […] via gavage measured 7 days post DSS challenge; assay type: functional, organism-based; in short: as §2
[23] = Tmax in rat at 500 mg/kg, po by LC-MS/MS analysis; assay type: ADME, organism-based; conditions: in vivo
Mus musculus [24] = experiment: Antiinflammatory activity in C57BL/6J mouse model of DSS-induced colitis assessed as increase in IL-10 gene expression at 8 mg/kg, po administered as single dose via gavage measured 7 days post DSS challenge by qRT-PCR analysis; assay type: functional, organism-based
[25] = Half-life in rat at 80 mg/kg, po by LC-MS/MS analysis; conditions: in vivo

SMILES: O=C(c1cccc(-c2nc3ccccc3[nH]2)n1)N1CCN(C(=O)c2cccc(-c3nc4ccccc4[nH]3)n2)CC1 [OMILANCOR]
- Activity (Mus musculus [1]): inactive
- Activity (Mus musculus [2]): Active
- Drug uptake [3]: Active
- Activity (Mus musculus [4]): inactive
- Activity (Mus musculus [5]): Active
- Cmax [6]: 17 ng/mL
- Activity (Mus musculus [7]): inactive
- Activity (Mus musculus [8]): Active
- Activity (Mus musculus [9]): Active
- Tmax [10]: 1 h
- Activity (Mus musculus [11]): Active
- Activity (Mus musculus [12]): Active
- Activity (Mus musculus [13]): Active
- Kel [14]: 0.225 h⁻¹
- Vz [15]: 3.38 L/kg
- Activity (Splenocyte): inactive
- Activity (Mus musculus [16]): inactive
- Activity (Mus musculus [17]): inactive
- Activity (Mus musculus [18]): inactive
- Activity [19]: Dose-dependent effect
- Activity (Mus musculus [20]): Active
- Cmax [21]: 28 ng/mL
- Activity (Mus musculus [22]): Active
- Tmax [23]: 4 h
- Activity (Mus musculus [24]): Active
- half-life [25]: 3.1 h
